Results collected from several papers.
Lines come from different studies, so protocols differ. pIC50: −log10 of the molar value.
Effect on: cell growth or viability

Compound | cell line | technique | time | pIC50
COc1cc(NS(C)(=O)=O)ccc1Nc1c2ccccc2nc2ccccc12 | GISTT1 | resazurin | 72 h | 6.51
COc1cc(Nc2nccc(-c3cnn4nc(OC)ccc34)n2)cc(C(F)(F)F)c1 | NCI-H1838 | ATP luminescence | – | < 5.52
CCC(=O)Nc1cc(Nc2nc(N3CCc4sccc4C3)c3cccnc3n2)c(OC)cc1N1CCN(CCO)CC1 | NCI-H460 | MTT | – | < 4.30
COc1ccc2oc(C(=O)c3ccccc3)cc2c1-c1ccccc1 | L1210 | – | 48 h | < 4.30
CCC(=O)Nc1cc(Nc2nc(Nc3cnn(C)c3)c3sccc3n2)c(OC)cc1N(C)CCN(C)C | NCI-H460 | MTT | – | < 4.30
O=C1Nc2ccc(OC(F)(F)F)cc2C(=O)CCc2ccccc21 | L6 | – | – | 4.36
CC[C@@H](C)[C@H](N)C(=O)N1Cc2ccccc2C1 | RS4-11 | ATP luminescence | 24 h | 4.15
O=c1[nH]cc(F)c(=O)[nH]1 | L1210 | – | 48 h | 6.31
O=c1c(O)c(-c2ccc(O)c(O)c2)oc2cc(O)cc(O)c12 | SCaBER | ATP luminescence | 72 h | 4.62
COC(=O)Nc1nc2ccc(C(=O)c3ccccc3)cc2[nH]1 | GISTT1 | resazurin | 72 h | 6.09
C=C(C)C(=O)Nc1ccc(-c2c(-c3ccc(Oc4nccc(C)n4)c(F)c3)c3c(N)ncnc3n2C)cc1 | MDA-MB-453 | ATP luminescence | 96 h | < 5.00
CC(C)[C@@H](N)c1nc2cc(-c3ccncc3F)sc2c(=O)[nH]1 | COLO 205 | MTT | – | 5.92
O=C1Nc2ccccc2C(=O)CCc2cc(F)ccc21 | L6 | – | – | 4.02
COc1ccc(C(=O)c2cc3c(-c4ccccc4)c(OC)ccc3o2)cc1 | L1210 | – | 48 h | 5.55
CC(C)=CCC/C(C)=C/COc1ccc2ccc(=O)oc2c1 | COLO 205 | MTT | 72 h | 4.20
CO/N=C1\CCc2ccccc2C(=O)Nc2ccccc21 | L6 | – | – | 3.60
CCN(CC)CCCC(C)Nc1ccnc2cc(Cl)ccc12 (centres unmarked) | GISTT1 | resazurin | 72 h | < 6.00
COc1cc(OC)cc(C(=O)c2cc3c(-c4ccccc4)c(O)ccc3o2)c1 | L1210 | – | 48 h | 4.72
O=C1CCc2ncccc2C(=O)Nc2ccccc21 | L6 | – | – | 3.80

Compound | cell line | technique | time | pIC50
COc1ccccc1C(=O)c1cc2c(-c3ccccc3)c(O)ccc2o1 | L1210 | – | 48 h | < 4.30
O=C1Nc2ccccc2C(=O)CCc2ccc(F)cc21 | L6 | – | – | 3.96
COc1cc(N(C)CCN(C)C)c(NC(=O)/C=C/C(C)C)cc1Nc1nc(N2CCc3sccc3C2)c2sccc2n1 | NCI-H460 | MTT | – | < 4.30
COc1ccc(C(=O)c2cc3c(-c4ccccc4)c(O)ccc3o2)cc1 | L1210 | – | 48 h | 5.89
O=c1ncccn1[C@@H]1O[C@H](CO)[C@@H](O)[C@H]1O | MEC1 | – | 48 h | 3.71
O=C1Nc2ccc(C(F)(F)F)cc2C(=O)CCc2ccccc21 | L6 | – | – | 5.05
COc1cc2ccc(=O)oc2cc1OC | COLO 205 | MTT | 72 h | < 4.00
Nc1nc(Cl)nc2c1ncn2[C@@H]1O[C@H](CO)[C@@H](O)[C@@H]1F | GISTT1 | resazurin | 72 h | < 6.00
O=c1c(O[C@@H]2O[C@H](CO)[C@@H](O)[C@H](O)[C@H]2O)c(-c2ccc(O)c(O)c2)oc2cc(O)cc(O)c12 | SCaBER | ATP luminescence | 72 h | 5.06
CC(C)[C@H](N)c1nc2cc(-c3ccnc(Cl)c3)sc2c(=O)[nH]1 | COLO 205 | MTT | – | 5.80
COc1cc([C@@H]2c3cc4c(cc3[C@@H](O[C@@H]3O[C@@H]5CO[C@@H](C)O[C@H]5[C@H](O)[C@H]3O)[C@H]3COC(=O)[C@H]23)OCO4)cc(OC)c1O | GISTT1 | resazurin | 72 h | < 6.00
CCOC(=O)c1ccc2c(c1)C(=O)CCc1ccccc1C(=O)N2 | L6 | – | – | 4.82
CC(C)[C@H](N)c1nc2cc(-c3ccnnc3)sc2c(=O)[nH]1 | COLO 205 | MTT | – | 5.22
Nc1nc(F)nc2c1ncn2[C@@H]1O[C@H](COP(=O)(O)O)[C@@H](O)[C@@H]1O | GISTT1 | resazurin | 72 h | < 6.00
COc1cccc(C(=O)c2cc3c(-c4ccccc4)c(O)ccc3o2)c1 | L1210 | – | 48 h | 4.42
CC(=O)[C@]1(O)Cc2c(O)c3c(c(O)c2[C@@H](O[C@H]2C[C@H](N)[C@H](O)[C@H](C)O2)C1)C(=O)c1ccccc1C3=O | GISTT1 | resazurin | 72 h | 7.00
C#C[C@]1(CO)O[C@@H](n2cnc3c(N)nc(F)nc32)C[C@@H]1O | MDCK-II | MTT | 48 h | 3.42
O=C1Nc2ccccc2C(=NO)CCc2ccccc21 | L6 | – | – | < 3.42
COc1cc([C@@H]2c3cc4c(cc3[C@@H](O[C@@H]3O[C@@H]5CO[C@@H](c6cccs6)O[C@H]5[C@H](O)[C@H]3O)[C@H]3COC(=O)[C@H]23)OCO4)cc(OC)c1O | GISTT1 | resazurin | 72 h | < 6.00
